# CHOP UPR activ: activators of apoptotic CHOP UPR arm, primary screen, cell-based, CHO-CHOP luciferase reporter, luminescence, uHTS | UPR activation; percent of tunicamycin response over DMSO baseline | activation, % at 10 µM | 330,000 compounds, 0.34% hits | AID 449763, 2010;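 active means at 10 µM dose, activation of 40% or more, normalized to positive control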;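 further: 100% = tunicamycin at 10 µg/mL and 0% = DMSO alone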
#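 System: CHO-CHOP luciferase reporter cell line; amount: 500 cells/well; buffer or medium: F12 medium containing 10% fetal bovine serum; incubation: 6 h compound exposure at 37 °C after overnight seeding; measured by: luciferase luminescence after 10 min with Steady-Glo reagent; evaluation: % reporter activation, DMSO baseline versus tunicamycin full activation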
# CHOP inhibitor: inhibitors of CHOP promoter induction, primary screen, cell-based, unfolded protein response, luciferase reporter; CHO-K1 CHOP-promoter luciferase, tunicamycin-induced, 15-18 h; inhibition, % at 10 µM; 220,000 compounds, 3.8% hits;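 active means compounds that reduced the stress-induced luciferase reporter signal by more than about 70% of percent inhibition, limit read from the data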;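 further: 0% = tunicamycin plus vehicle and 100% = wells without tunicamycin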
# Dynein transport: inhibitors of GR-EGFP nuclear translocation, primary screen, dynein cargo transport inhibitor project, imaging, high-content, 3617.4 mouse cells | z-score, hits read low | 220,000 compounds, 0.47% hits | test concentration mostly 20 µM; stimulated with dexamethasone, 1 µM; hits give low values;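 active means plate z-score of nuclear minus cytoplasmic receptor signal below a set negative limit, without overly bright fluorescence or cell loss, cut at about -3.5 in these data, passing the limit was not always enough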;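 further: z-score of nuclear minus cytoplasmic ring GR-EGFP intensity difference per well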
#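 Also added – dexamethasone, 1.0 µM final · Buffer or medium – tet-free, stripped-serum medium · Schedule – induction 48 h, compound 1 h, agonist 30 min · Detection – formaldehyde fixation, Hoechst nuclear stain, 10x automated fluorescence imaging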
# XBP1 UPR activ: activators of adaptive XBP1 UPR arm, primary screen, cell-based, CHO-XBP1 luciferase reporter, luminescence, uHTS | 330,000 compounds, 0.33% hits | IRE1-XBP1 UPR activation; percent of tunicamycin response, DMSO as zero | activation, % at 20 µM;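 active means versus positive control, 20 µM dose yields 30% or more activation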;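 further: 100% = tunicamycin at 10 µg/mL and 0% = DMSO only wells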
#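 Test system: CHO-XBP1 luciferase reporter cells | Buffer or medium: Serum-containing F12 medium, 10% FBS | Schedule: 6 h compound exposure at 37 °C, 5% CO2 | Detection: Steady-Glo luciferase glow luminescence, 10 min after reagent addition | Read-out basis: Activation, % of tunicamycin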
# T cruzi inh: inhibitors of intracellular T. cruzi growth, primary screen, luminescence, NIH3T3 host cells; T. cruzi beta-gal in NIH3T3, 90 h; inhibition, % (no concentration beside the values); 300,000 compounds, 1.4% hits; AID 1885, 2009;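 active means mean inhibition across valid replicates above about 55%, limit read from the data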;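 further: signal also drops with host cell toxicity which is not excluded here; 0% = plate median of DMSO wells and 100% = zero luminescence signal; higher percent means less beta-gal luminescence so fewer parasites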
#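 Incubation – ≥90 h infection period, 3 h prior cell attachment · System – NIH/3T3 fibroblasts plus reporter T. cruzi · Doses – compound pinned at 50 nL/well, DMSO · Read-out basis – percent inhibition of parasite-derived β-gal signal · Signal – luminescent β-galactosidase signal after 60 min lysis · Also added – 5000 T. cruzi trypomastigotes/well · Medium – Low-serum DMEM with 2% FBS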
# Lmaj promast: Leishmania major promastigote growth inhibition, primary screen. Leishmania major promastigotes, resazurin fluorescence viability. inhibition, % at 10 µM. 200,000 compounds, 9% hits; in the data active means inhibition above about 50%;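 further: promastigotes grown with compound for 44 hours at 28 °C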
# Starred values were filed as active, the others as inactive; nt = no result shown. The entries come from a sample that favours hits as a whole.
SMILES,CHOP UPR activ,CHOP inhibitor,Dynein transport,XBP1 UPR activ,T cruzi inh,Lmaj promast
COc1ccc(Br)cc1CNC(=O)CCc1nc(-c2ccc(C)cc2)no1,-1,76*,0.12,-2,13,-1
FC(F)(F)c1cc(-c2cccs2)nc2nc(N3CCOCC3)sc12,1,94*,-1.7,4,17,0
CC1C(=O)N2CCCc3cc(NC(=O)C(=O)NCc4ccccn4)cc1c32 (stereo unspecified),0,nt,nt,2,-5,nt
CC(=O)C1=C(C)NC(SCC(=O)c2ccc(Cl)cc2Cl)=C(C#N)C1c1ccco1 (stereo unspecified),10,59,-0.15,2,66*,61*
COc1ccc(OC)c(Nc2nc(NCc3ccco3)c3ccccc3n2)c1,-1,nt,nt,-4,49,nt
O=C(CCNC(=O)C1CCN(S(=O)(=O)c2ccc(F)cc2)CC1)NCc1ccncc1,3,nt,nt,-7,-13,nt
CCOc1ccc(C(=O)NCc2ccc3c(c2)OCO3)cc1OCC,1,nt,nt,-1,10,nt
CC1CCN(C(=O)CN2C(=O)NC(c3ccccc3)(c3ccccc3)C2=O)CC1,-1,nt,nt,-1,nt,nt
CCNCc1ccc(OCc2ccccc2F)c(OC)c1,-1,7,0.77,-2,31,81*
CC(C)(C)c1cc(C(=O)NCCN2CCCC2)cc(C(C)(C)C)c1,-1,33,0.34,-2,71*,19
Cn1c(-c2c(N)n(C3CCCC3)c3nc4ccccc4nc23)nc2ccccc21,0,70,0.32,2,73*,-18
C=CCc1cc(Cl)ccc1OCCOCCNC(C)CC (stereo unspecified),0,-2,-0.053,0,45,90*
CCOC(=O)C1CCN(CC(=O)c2ccc(O)c(C)c2O)CC1,-1,nt,nt,-3,-7,nt
CCOc1ccc(C2CC(c3cccc(Cl)c3)n3nc(N)nc3N2)cc1 (stereo unspecified),1,48,-0.76,1,20,67*
CNc1nc(C23CC4CC(CC(C4)C2)C3)cs1,-2,-2,-0.94,-2,13,13
CN(C)c1ccc(/C=C/c2ccc3ccccc3[n+]2C)cc1,9,70*,-0.58,2,60*,100*
CCCCC(=Nc1ccc(N)cc1)C1=C(O)C(C(=O)OC)C(C)(C)CC1=O (stereo unspecified),2,0,0.53,-1,-7,68*
CCc1ccccc1NC(=S)N(Cc1ccco1)C(C)c1cccs1 (stereo unspecified),0,0,0.17,-2,-23,42
COCCOc1ccc(C(F)(F)F)cc1Nc1nc2ccccc2o1,5,88*,1.5,1,-7,6
CCN(CC)S(=O)(=O)c1ccc(NC(=O)c2ccc(Sc3nncn3C)c([N+](=O)[O-])c2)cc1,1,0,0.72,-1,-25,-4
Oc1ccccc1/C=N/Nc1cc(N2CCCC2)nc(N2CCCC2)n1,8,4,-1.3,-2,57*,96*
Cc1ccn2c(CNCC3OCCc4ccccc43)c(C(=O)N3CCCCCC3)nc2c1 (stereo unspecified),1,19,-1.3,1,36,9
N#CCCn1cc(/C=C2\NC(=S)N(c3ccccc3)C2=O)c(-c2ccc(F)cc2)n1,3,79*,0.2,-2,-6,0
CCOC(=O)[C@@H]1[C@H]2COc3cc(OC)ccc3[C@@H]2N2C(=O)N(c3ccccc3)C(=O)[C@]12C,1,nt,nt,-1,nt,nt
CC(=O)N1CCN(Cc2nc(C(c3ccccc3)c3ccccc3)no2)CC1,1,-10,-0.11,-2,-1,-1
Cn1c(=O)c2sccc2n(Cc2cccc(Br)c2)c1=O,2,nt,nt,-6,-6,nt
Cc1nc(C(F)(F)F)c(C(=O)N/N=C(\N)c2ccccn2)s1,-2,51,0.35,-2,-15,96*
